Reference: ChEMBL document CHEMBL2151019, “Potent and selective inhibitors of PI3Kδ: obtaining isoform selectivity from the affinity pocket and tryptophan shelf” (Bioorg Med Chem Lett, 2012)
pIC50: −log10 of the molar value. One block for each molecule: values may come before it.

Experiments:
[1] = Selectivity ratio of IC50 for PI3Kalpha to IC50 for PI3Kdelta
Summary of the method: (§1)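 Ratios of biochemical IC50 values, each against the PI3Kδ IC50. Both IC50s come from the fluorescence polarization assay monitoring PIP2-to-PIP3 conversion by each Class I isoform.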

[2] = Selectivity ratio of IC50 for PI3Kgamma to IC50 for PI3Kdelta; summary of the method: as §1
[3] = target: T1, Phosphatidylinositol 4,5-bisphosphate 3-kinase catalytic subunit delta isoform (Homo sapiens, UniProt O00329); test: Inhibition of PI3K p110delta using PIP2 as substrate assessed as PIP3 formation by fluorescence polarization assay
T1 sequence (O00329 whole entry): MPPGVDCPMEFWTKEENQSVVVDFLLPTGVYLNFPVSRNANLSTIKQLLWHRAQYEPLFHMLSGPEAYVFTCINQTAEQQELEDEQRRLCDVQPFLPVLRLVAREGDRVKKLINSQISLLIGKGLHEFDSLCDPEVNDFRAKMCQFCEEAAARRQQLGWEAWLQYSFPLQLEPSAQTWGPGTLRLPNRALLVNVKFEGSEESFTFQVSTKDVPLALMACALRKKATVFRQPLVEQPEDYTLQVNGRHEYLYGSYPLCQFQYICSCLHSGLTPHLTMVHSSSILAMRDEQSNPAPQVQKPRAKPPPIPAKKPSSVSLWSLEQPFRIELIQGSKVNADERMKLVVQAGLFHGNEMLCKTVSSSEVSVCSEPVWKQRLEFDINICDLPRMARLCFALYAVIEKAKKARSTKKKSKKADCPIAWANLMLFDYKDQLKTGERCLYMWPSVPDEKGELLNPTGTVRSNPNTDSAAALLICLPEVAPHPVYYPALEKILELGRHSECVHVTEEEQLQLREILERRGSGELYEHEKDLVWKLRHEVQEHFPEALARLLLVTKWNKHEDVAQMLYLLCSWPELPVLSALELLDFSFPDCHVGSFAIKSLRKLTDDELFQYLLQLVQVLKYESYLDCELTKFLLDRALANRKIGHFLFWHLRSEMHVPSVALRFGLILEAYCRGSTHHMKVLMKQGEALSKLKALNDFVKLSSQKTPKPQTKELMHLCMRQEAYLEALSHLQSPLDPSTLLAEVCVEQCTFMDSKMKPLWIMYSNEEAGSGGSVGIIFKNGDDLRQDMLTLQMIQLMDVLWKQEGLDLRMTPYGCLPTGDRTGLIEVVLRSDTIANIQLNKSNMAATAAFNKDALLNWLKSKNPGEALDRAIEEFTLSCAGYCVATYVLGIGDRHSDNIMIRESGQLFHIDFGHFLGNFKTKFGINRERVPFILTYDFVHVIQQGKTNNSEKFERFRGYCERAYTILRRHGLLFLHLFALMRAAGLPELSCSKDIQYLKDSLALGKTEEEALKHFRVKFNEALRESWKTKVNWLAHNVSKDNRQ
Summary of the method: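 Biochemical fluorescence polarization assay following conversion of PIP2 to PIP3 by PI3Kδ; IC50 determined.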

[4] = Selectivity ratio of IC50 for PI3Kbeta to IC50 for PI3Kdelta; summary of the method: as §1
[5] = target: T1, Phosphatidylinositol 4,5-bisphosphate 3-kinase catalytic subunit delta isoform; test: Inhibition of PI3Kdelta-mediated AKT phosphorylation in B cells in presence of human serum; type: cell-based
Summary of the method: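 Cellular assay in the PI3Kδ-dependent B-cell cancer line Ri-1. Downstream pAKT measured with human serum added (serum-shifted); IC50 determined.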

[6] = Half life in BALB/c mouse at 20 mg/kg, po; type: ADME, organism-based; design: dose 20 mg/kg, route oral; conditions: in vivo
Summary of the method: (§2)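 Female Balb/c mice received the compound orally as a suspension in 0.5% methylcellulose/0.2% Tween-80 (MCT). Plasma concentration–time profiles were used to derive Cmax, AUC and terminal half-life.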

[7] = Cmax in CD1 mouse at 5 mg/kg, po; type: ADME, organism-based; design: dose 5 mg/kg, route oral; conditions: in vivo
Summary of the method: (§3)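 Female CD-1 mice were given a 5 mg/kg oral dose as an MCT suspension (0.5% methylcellulose/0.2% Tween-80). Cmax, AUC and half-life came from the plasma concentration–time profiles.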

[8] = Cmax in BALB/c mouse at 20 mg/kg, po; type: ADME, organism-based; design: dose 20 mg/kg, route oral; conditions: in vivo; summary of the method: as §2
[9] = Clearance in CD1 mouse at 1 mg/kg, iv; type: ADME, organism-based; design: dose 1 mg/kg, route intravenous; conditions: in vivo
[10] = AUC in Sprague-Dawley rat at 10 mg/kg, po; type: ADME, organism-based; design: dose 10 mg/kg, route oral; conditions: plasma
Summary of the method: (§4)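 Oral dosing in male Sprague–Dawley rats used an MCT suspension (0.5% methylcellulose/0.2% Tween-80). Cmax, AUC and terminal half-life were taken from plasma concentration–time curves.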

[11] = Oral bioavailability in Sprague-Dawley rat at 5 mg/kg; type: ADME, organism-based; conditions: in vivo
Summary of the method: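 Male Sprague–Dawley rats received an IV dose of 1 mg/kg in 5% DMSO/5% Cremophor and an oral dose of 5 mg/kg as an MCT suspension (0.5% methylcellulose/0.2% Tween-80). Plasma exposure was compared between the two routes.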

[12] = Cmax in Sprague-Dawley rat at 30 mg/kg, po; type: ADME, organism-based; design: dose 30 mg/kg, route oral; conditions: in vivo; summary of the method: as §4
[13] = Cmax in BALB/c mouse at 40 mg/kg, po; type: ADME, organism-based; design: dose 40 mg/kg, route oral; conditions: in vivo; summary of the method: as §2
[14] = Cmax in Sprague-Dawley rat at 5 mg/kg, po; type: ADME, organism-based; design: dose 5 mg/kg, route oral; conditions: in vivo; summary of the method: as §4
[15] = Half life in Sprague-Dawley rat at 5 mg/kg, po; type: ADME, organism-based; design: dose 5 mg/kg, route oral; conditions: in vivo; summary of the method: as §4
[16] = AUC in BALB/c mouse at 20 mg/kg, po; type: ADME, organism-based; design: dose 20 mg/kg, route oral; conditions: plasma; summary of the method: as §2
[17] = Clearance in Sprague-Dawley rat at 1 mg/kg, iv; type: ADME, organism-based; design: dose 1 mg/kg, route intravenous; conditions: in vivo
Summary of the method: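 Male Sprague–Dawley rats received 1 mg/kg intravenously in 5% DMSO/5% Cremophor. In vivo clearance was derived from plasma concentrations over time.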

[18] = Oral bioavailability in CD1 mouse at 5 mg/kg; type: ADME, organism-based; conditions: in vivo
Summary of the method: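 Female CD-1 mice received an IV dose of 1 mg/kg in 5% DMSO/5% Cremophor and an oral dose of 5 mg/kg as an MCT suspension (0.5% methylcellulose/0.2% Tween-80). Plasma exposure was compared between the two routes.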

[19] = AUC in BALB/c mouse at 40 mg/kg, po; type: ADME, organism-based; design: dose 40 mg/kg, route oral; conditions: plasma; summary of the method: as §2
[20] = AUC in Sprague-Dawley rat at 30 mg/kg, po; type: ADME, organism-based; design: dose 30 mg/kg, route oral; conditions: plasma; summary of the method: as §4
[21] = Half life in BALB/c mouse at 40 mg/kg, po; type: ADME, organism-based; design: dose 40 mg/kg, route oral; conditions: in vivo; summary of the method: as §2
[22] = Half life in Sprague-Dawley rat at 30 mg/kg, po; type: ADME, organism-based; design: dose 30 mg/kg, route oral; conditions: in vivo; summary of the method: as §4
[23] = AUC in CD1 mouse at 5 mg/kg, po; type: ADME, organism-based; design: dose 5 mg/kg, route oral; conditions: plasma; summary of the method: as §3
[24] = Volume of distribution at steady state in CD1 mouse at 1 mg/kg, iv; type: ADME, organism-based; design: dose 1 mg/kg, route intravenous; conditions: in vivo, read-out: Vdss
Summary of the method: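 Single IV dose of 1 mg/kg in 5% DMSO/5% Cremophor to female CD-1 mice. Pharmacokinetic parameters were taken from plasma concentrations over time.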

[25] = Volume of distribution at steady state in Sprague-Dawley rat at 1 mg/kg, iv; type: ADME, organism-based; design: dose 1 mg/kg, route intravenous; conditions: in vivo, read-out: Vdss
Summary of the method: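 Male Sprague–Dawley rats were given 1 mg/kg IV in 5% DMSO/5% Cremophor. Pharmacokinetic parameters were taken from plasma concentrations over time.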

[26] = Half life in Sprague-Dawley rat at 10 mg/kg, po; type: ADME, organism-based; design: dose 10 mg/kg, route oral; conditions: in vivo; summary of the method: as §4
[27] = AUC in Sprague-Dawley rat at 5 mg/kg, po; type: ADME, organism-based; design: dose 5 mg/kg, route oral; conditions: plasma; summary of the method: as §4
[28] = Half life in CD1 mouse at 5 mg/kg, po; type: ADME, organism-based; design: dose 5 mg/kg, route oral; conditions: in vivo; summary of the method: as §3
[29] = Cmax in Sprague-Dawley rat at 10 mg/kg, po; type: ADME, organism-based; design: dose 10 mg/kg, route oral; conditions: in vivo; summary of the method: as §4

Ratio IC50 [1]: 220
Ratio IC50 [2]: 1400
pIC50 [3]: 9.22
Ratio IC50 [4]: 200
SMILES: CC(C)(O)C1CCN(Cc2nc3c(N4CCOCC4)nc(-c4c(F)ccc5[nH]ccc45)nc3s2)CC1

Ratio IC50 [1]: 170
Ratio IC50 [2]: 910
pIC50 [3]: 8.40
Ratio IC50 [4]: 110
SMILES: CC(C)(O)C1CCN(Cc2cc3nc(-c4c(F)ccc5[nH]ccc45)nc(N4CCOCC4)c3s2)CC1

pIC50 [5]: 7.17
Ratio IC50 [1]: 58
Ratio IC50 [2]: 120
pIC50 [3]: 7.92
Ratio IC50 [4]: 13
SMILES: Fc1ccc2[nH]ccc2c1-c1nc(N2CCOCC2)c2nc(CN3CCOCC3)ccc2n1

pIC50 [5]: 6.84
Ratio IC50 [1]: 5.4
Ratio IC50 [2]: 43
pIC50 [3]: 8.59
Ratio IC50 [4]: 73
SMILES: CC(C)(O)C1CCN(Cc2ccc3nc(-c4cnc(N)nc4)nc(N4CCOCC4)c3n2)CC1

half-life [6]: 2.9 h
Cmax [7]: 900 nM
Cmax [8]: 3900 nM
clearance [9]: 53 mL/min/kg
AUC [10]: 11 µM·h
bioavailability [11]: 90%
Cmax [12]: 4700 nM
Cmax [13]: 14000 nM
Cmax [14]: 500 nM
half-life [15]: 2.6 h
AUC [16]: 13 µM·h
clearance [17]: 59 mL/min/kg
bioavailability [18]: 80%
AUC [19]: 63 µM·h
AUC [20]: 46 µM·h
half-life [21]: 5 h
half-life [22]: 4.8 h
AUC [23]: 2.5 µM·h
Vd [24]: 4.9 L/kg
Vd [25]: 8.8 L/kg
half-life [26]: 3.8 h
AUC [27]: 2.6 µM·h
half-life [28]: 2.6 h
Cmax [29]: 1200 nM
SMILES: CC(C)(O)C1CCN(Cc2ccc3nc(-c4c(F)ccc5[nH]ccc45)nc(N4CCOCC4)c3n2)CC1

pIC50 [5]: 6.32
Ratio IC50 [1]: 22
Ratio IC50 [2]: 260
Ratio IC50 [4]: 78
SMILES: CC(C)(O)C1CCN(Cc2ccc3nc(-c4cccc5[nH]ncc45)nc(N4CCOCC4)c3n2)CC1

pIC50 [5]: 6.84
Ratio IC50 [1]: 14
Ratio IC50 [2]: 38
pIC50 [3]: 7.57
Ratio IC50 [4]: 3.7
SMILES: OCc1ccc2nc(-c3c(F)ccc4[nH]ccc34)nc(N3CCOCC3)c2n1

Ratio IC50 [1]: 330
Ratio IC50 [2]: 1500
Ratio IC50 [4]: 140
SMILES: CC(C)(O)C1CCN(Cc2nc3c(N4CCOCC4)nc(-c4c(F)ccc5[nH]ccc45)nc3[nH]2)CC1

pIC50 [5]: 7.26
Ratio IC50 [1]: 370
Ratio IC50 [2]: 610
Ratio IC50 [4]: 210
SMILES: CC(C)(O)C1CCN(Cc2ccc3nc(-c4cccc5[nH]ccc45)nc(N4CCOCC4)c3n2)CC1

pIC50 [3]: 8.72
SMILES: CC(C)(O)C1CCN(Cc2nc3nc(-c4c(F)ccc5[nH]ccc45)nc(N4CCOCC4)c3[nH]2)CC1
